Series [1] in a line: Tmax in Sprague-Dawley rat at 10 mg/kg, ip administered as single dose by LC-MS/MS analysis. It counts as ADME, organism-based. The following applies: in vivo.
A short description of series [2]: Inhibition of CrtN in methicillin-resistant Staphylococcus aureus LRSA205 assessed as reduction in staphyloxanthin levels after 48 hrs by spectrophotometric method-based pigment inhibition assay.
Series [3] deals with Staphylococcus aureus. Nature of the series: In vivo anti-virulence activity against Staphylococcus aureus Newman infected in BALB/c mouse model assessed as reduction in bacterial load in heart at 0.1 mg bid for 3.5 days administered orally 6 hrs post infection by serial dilution method relative to vancomycin. More on the design: scale not given: the % may be the effect or the level left. The format is functional. Summed up:
(§1)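 Mice got 3.1 × 10^7 CFU S. aureus Newman by retro-orbital injection. Oral compound was given b.i.d. for 3.5 d, starting 6 h after infection. […] Log10 CFU was counted per kidney and per heart.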

Series [4] in a line: AUC (0 to 24 hrs) in Sprague-Dawley rat at 10 mg/kg, ip administered as single dose by LC-MS/MS analysis. The format is ADME, organism-based. The arrangement: dose 10 mg/kg, time < 24 hr, route intraperitoneal. The note with it: in vivo.
Series [5] in a line: AUC (0 to 24 hrs) in Sprague-Dawley rat at 5 mg/kg, iv administered as single dose by LC-MS/MS analysis. It counts as ADME, organism-based. The arrangement: dose 5 mg/kg, time < 24 hr, route intravenous. The note with it: in vivo.
The subject of series [6] is Staphylococcus aureus. Nature of the series: In vivo anti-virulence activity against methicillin-resistant Staphylococcus aureus LRSA56 infected in BALB/c mouse model assessed as reduction in bacterial load in kidney at 0.1 mg bid for 3.5 days administered intraperitoneally 6 hrs post infection by serial dilution method relative to control. It counts as functional. The arrangement: scale not given: the % may be the effect or the level left. Summed up: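 Mice were infected by retro-orbital injection with LRSA56 (5.0 × 10^7 CFU) or LRSA202 (7.0 × 10^7 CFU). Compound was given intraperitoneally 6 h after infection. […] Log10 CFU was counted in kidneys and hearts, with groups compared by two-tailed Mann-Whitney test.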

Series [7] addresses T1, 4,4'-diapophytoene desaturase (4,4'-diaponeurosporene-forming) (Staphylococcus aureus (strain Mu50 / ATCC 700699)) (UniProt Q99R76).
T1 sequence (whole entry): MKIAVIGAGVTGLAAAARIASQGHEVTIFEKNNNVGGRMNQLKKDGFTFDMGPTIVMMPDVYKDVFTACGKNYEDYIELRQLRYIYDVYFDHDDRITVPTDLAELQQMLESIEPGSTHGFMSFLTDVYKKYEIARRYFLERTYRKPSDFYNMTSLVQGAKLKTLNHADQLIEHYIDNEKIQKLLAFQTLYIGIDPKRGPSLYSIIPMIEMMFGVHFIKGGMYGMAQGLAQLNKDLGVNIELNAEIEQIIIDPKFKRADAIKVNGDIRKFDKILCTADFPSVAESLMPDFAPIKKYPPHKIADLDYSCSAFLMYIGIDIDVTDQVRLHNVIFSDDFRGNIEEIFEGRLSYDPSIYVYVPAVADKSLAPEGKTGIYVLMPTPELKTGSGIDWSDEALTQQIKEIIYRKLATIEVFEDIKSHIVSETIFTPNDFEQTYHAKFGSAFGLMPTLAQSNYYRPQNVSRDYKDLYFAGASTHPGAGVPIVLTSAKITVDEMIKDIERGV
The following applies: Staphylococcus aureus subsp. aureus Mu50; 1 uM.

Series [8] in a line: Half life in mouse at 10 mg/kg, po administered as single dose by LC-MS/MS analysis. It counts as ADME, organism-based. The following applies: in vivo.
The nature of series [9]: Inhibition of CrtN in methicillin-resistant Staphylococcus aureus XN108 assessed as reduction in staphyloxanthin levels after 48 hrs by spectrophotometric method-based pigment inhibition assay.
Series [10] in a line: AUC (0 to 24 hrs) in mouse at 10 mg/kg, po administered as single dose by LC-MS/MS analysis. The following applies: in vivo. The format is ADME, organism-based. The arrangement: time < 24 hr, dose 10 mg/kg, route oral.
Series [11] can be described thus: Cmax in Sprague-Dawley rat at 10 mg/kg, po administered as single dose by LC-MS/MS analysis. The format is ADME, organism-based. The arrangement: dose 10 mg/kg, route oral. The note with it: in vivo.
For series [12], the system named is Staphylococcus aureus. Nature of the series: In vivo anti-virulence activity against methicillin-resistant Staphylococcus aureus Mu50 infected in BALB/c mouse model assessed as reduction in bacterial load in heart at 0.05 mg bid for 3.5 days administered intraperitoneally 6 hrs post infection by serial dilution method. The format is functional. The arrangement: scale not given: the % may be the effect or the level left. Put shortly:
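Mice were challenged with 1.3 × 10^9 CFU Mu50. Compound was given intraperitoneally, either 24 h before or 6 h after infection. Log10 CFU was counted in kidneys and hearts.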

A short description of series [13]: AUC (0 to 24 hrs) in mouse at 2 mg/kg, iv administered as single dose by LC-MS/MS analysis. It counts as ADME, organism-based. The arrangement: dose 2 mg/kg, time < 24 hr, route intravenous. The note with it: in vivo.
Series [14] relates to Staphylococcus aureus. Nature of the series: In vivo anti-virulence activity against Staphylococcus aureus Newman in mouse lethal infection model assessed as host survival rate at 0.1 mg bid for 3.5 days administered intraperitoneally 6 hrs post infection and measured on day 8. The format is functional. Put shortly:
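In a lethal sepsis model, mice (n=15) were challenged with 2 × 10^8 CFU S. aureus Newman. Animal survival was recorded daily through day 8.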

The target in series [15] is T2, 4,4'-diapophytoene desaturase (4,4'-diaponeurosporene-forming) (Staphylococcus aureus (strain MW2)) (UniProt Q8NUQ6).
T2 sequence (whole entry): T1 sequence (whole entry) with R500Q
The following applies: Staphylococcus aureus subsp. aureus MW2; USA400; 1 uM.

The subject of series [16] is Staphylococcus aureus. Nature of the series: In vivo anti-virulence activity against Staphylococcus aureus Newman infected in BALB/c mouse model assessed as reduction in bacterial load in heart at 0.4 mg bid for 3.5 days administered orally 6 hrs post infection by serial dilution method relative to control. It counts as functional, organism-based. Put shortly:
as §1

For series [17], the system named is Staphylococcus aureus. The experiment in a line: In vivo anti-virulence activity against methicillin-resistant Staphylococcus aureus Mu50 infected in BALB/c mouse model assessed as reduction in bacterial load in kidneys at 0.05 mg bid for 3.5 days administered intraperitoneally 6 hrs post infection by serial dilution method. The format is functional. More on the design: scale not given: the % may be the effect or the level left.

In series [18] the test system is Staphylococcus aureus. The experiment in a line: In vivo anti-virulence activity against methicillin-resistant Staphylococcus aureus NF65Y infected in BALB/c mouse model assessed as reduction in bacterial load in kidney at 0.1 mg bid for 3.5 days administered intraperitoneally 6 hrs post infection by serial dilution method relative to linezolid. The format is functional, organism-based. Summed up: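 Mice infected retro-orbitally with S. aureus NF65Y (3.5 × 10^8 CFU) or XN108 (2.1 × 10^8 CFU). Test compound given i.p. b.i.d. starting 6 h post-infection. […] Log10 CFU per kidney and heart counted. Two-tailed Mann−Whitney test.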

A short description of series [19]: Half life in Sprague-Dawley rat at 10 mg/kg, po administered as single dose by LC-MS/MS analysis. The format is ADME, organism-based. The following applies: in vivo.

Numbering of substitutions follows the chain as printed. The source made the active and inactive calls. The calls are words filed in the database; no cut-off is given here.

Results on one compound are retold here after ChEMBL document CHEMBL4024779, “Novel Terminal Bipheny-Based Diapophytoene Desaturases (CrtN) Inhibitors as Anti-MRSA/VISR/LRSA Agents with Reduced hERG Activity” (J Med Chem, 2018).

The term Tmax denotes the time at which the peak concentration occurs. Usually IC50 stands for the concentration that gives 50% inhibition. In general, AUC(0-t) refers to the area under the concentration-time curve up to a stated or last time point. In general, half-life refers to the time in which the quantity being followed falls by half. The term Cmax denotes the highest concentration seen after dosing.

`CN(C/C=C/c1ccc(-c2ccccc2)cc1)Cc1coc2ccccc12.Cl`: the Tmax in series [1] worked out at 3 h. Also, the IC50 in series [2] was 10.5 nM; in [9] it was 0.2 nM. In addition, the Activity with Staphylococcus aureus [3] is given as >55.3%; with Staphylococcus aureus [6], >83%; with Staphylococcus aureus [12], >99.8%; in the series with Staphylococcus aureus [17], >91.8%. The AUC(0-t) at 24 h in [4] stood at 975000 ng·h/mL; in [5], 2810 ng·h/mL; in [10] it was 4530 ng·h/mL; in series [13], 1070 ng·h/mL. Further, the Survival in series [7] was 0.4%; in the series on Staphylococcus aureus [14], >70%; in [15], 2.3%. In addition, the half-life was 3.35 h in [8] and 1.29 h in series [19]. This compound also returned a Cmax in series [11] of 213 ng/mL. In addition, in the series on Staphylococcus aureus [16], the result was inactive. For the same compound, the result in the series on Staphylococcus aureus [18] was Active.
